Only some compounds are listed: those with a hit (about 1.9% of all), similar ones and a draw of the others.
PLC-beta3 inh – blocks human PLC-beta3 enzyme activity | Purified PLC-beta3, fluorogenic substrate, fluorescence | inhibition, % at 12.2 µM | AID 720704 | 370,000 tested, 0.18% active | Q01970; in the data active means inhibition above about 11%;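 further: 0% = median of compound wells on plate and 100% = full blocker control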
HGIII-sPLA2 inh – Blocks human group III sPLA2 activity; Q9NZ20; QFRET BODIPY PC-A2 liposome hydrolysis, fluorescence; inhibition, % at 12.2 µM; 370,000 tested, 0.56% active; AID 743126;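 active means inhibition above mean plus 3 SD of compounds lying within the high and low control bounds, cut at about 19% in these data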;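 further: 0% = median of test compound wells and 100% = no enzyme DMSO wells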
PLCg1 inh – inhibitors of human phospholipase C gamma1; P19174; purified PLC-gamma1, fluorogenic substrate, fluorescence; inhibition, % at 12.2 µM; 370,000 tested, 0.84% active; AID 720700
ARFGAP1 inh – inhibits rat ARF GTPase activating protein 1; inhibition, % at 16.5 µM; 360,000 tested, 0.26% active; AID 651572; Arfgap1-stimulated ARF1 GTP hydrolysis, GDP FP detection;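 active means inhibition above a per-plate limit, mean inhibition of low control wells plus 3 SD, cut at about 25% in these data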;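 further: 0% = DMSO wells with enzyme and 100% = wells lacking Arfgap1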
Target sequence (Q62848 1-136 limits assumed): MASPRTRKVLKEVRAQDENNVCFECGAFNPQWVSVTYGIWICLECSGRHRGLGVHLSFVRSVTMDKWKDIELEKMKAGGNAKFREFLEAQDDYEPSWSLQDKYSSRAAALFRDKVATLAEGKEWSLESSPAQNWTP
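Repeats: one replicate per compound; assay system: rat Arfgap1 catalytic domain, aa 1-136; times: enzyme reaction 120 min at 25 °C after 20 min preincubation; detection: FP of antibody-bound GDP Alexa 633 tracer, ex 620/em 688 nm; benchmarks: high control wells lacking Arfgap1, low control full reaction with DMSO; reagent: human ARF1(Δ1-17)-GTP substrate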
ASAP1 inh – inhibitors of human ASAP1 ArfGAP activity | inhibition, % at 16.5 µM | 360,000 tested, 0.19% active | Q9ULH1 | ASAP1-stimulated ARF1 GTP hydrolysis, GDP FP detection | AID 624377; in the data active means inhibition above about 25%;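 further: 0% = vehicle with enzyme and substrate and 100% = no enzyme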
Target sequence (Q9ULH1 325-724 limits assumed): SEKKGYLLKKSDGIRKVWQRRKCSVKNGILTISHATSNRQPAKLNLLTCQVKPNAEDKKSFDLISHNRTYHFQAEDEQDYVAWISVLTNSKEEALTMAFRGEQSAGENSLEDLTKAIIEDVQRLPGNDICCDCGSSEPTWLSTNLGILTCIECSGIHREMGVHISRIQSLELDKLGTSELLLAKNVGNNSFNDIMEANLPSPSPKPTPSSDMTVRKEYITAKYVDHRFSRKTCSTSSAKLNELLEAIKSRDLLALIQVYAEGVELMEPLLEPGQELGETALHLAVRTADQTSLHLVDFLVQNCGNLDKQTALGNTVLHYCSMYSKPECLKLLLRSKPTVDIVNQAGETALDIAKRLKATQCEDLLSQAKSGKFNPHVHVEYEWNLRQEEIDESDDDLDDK
PLCg1 ctr – inhibits human PLC-gamma1 in PLC-beta3 counter-screen | shares compounds with PLCg1 inh | purified PLC-gamma1, fluorogenic substrate, fluorescence | inhibition, % at 12.3 µM | 3,300 tested, 3.1% active | AID 743258
PLCb3 confirm – confirmation of human PLC-beta3 inhibitors | AID 743261 | inhibition, % at 12.3 µM | shares compounds with PLCg1 inh | 3,300 tested, 1% active | purified PLC-beta3, fluorogenic substrate fluorescence; in the data active means inhibition above about 11%
Active calls of the source: *; x = no result shown. Unless noted, no stated cut-off is given here; in the data, active means inhibition above about 9.5%; inactive means the rest.

SMILES	PLC-beta3 inh	HGIII-sPLA2 inh	PLCg1 inh	ARFGAP1 inh	ASAP1 inh	PLCg1 ctr	PLCb3 confirm
N#CCC[C@H]1CC[C@]2(CCCN(Cc3ccc(Br)cc3)C2)O1	1.1	-0.4	-0.8	x	x	x	x
CCn1nc(C)c(NC(=O)CSc2nnc(-c3ccco3)n2C)c1C	10.9*	4.9	7.3	9.5	8.3	-2.1	2.2
COC(=O)c1ccccc1NC(=O)Cn1cnc2c1c(=O)n(C)c(=O)n2C	-1.4	5.2	10.3*	6.6	18.7	-9.1	-4.5
CCN1CCCCC(NC(C)=O)C1=O (stereo not given)	-1.2	18.1	2.7	x	x	x	x
COC(=O)C1CN(C2CCCC2)CCS(=O)(=O)N1Cc1ccc(F)cc1 (stereo not given)	2.4	-1.3	1.9	x	x	x	x
O=C1CCC2(CCCCC2)N1CCCO	-0.8	6.7	-2.5	x	x	x	x
COC(=O)CSc1nc2ccccc2n1CC(=O)N(C(C)C)C(C)C	13.3*	-1.8	9.0	3.0	8.9	-6.4	-0.5
CCC(C)NCCCCOc1ccc(Cl)cc1C (stereo not given)	4.3	1.5	11.7*	-15.8	6.4	7.0	2.9
COc1ccc(N2CCN(CCNC(=O)c3ccc(NC(=O)C4CCCO4)cc3)CC2)cc1 (stereo not given)	4.7	5.6	10.5*	6.0	9.4	4.4	1.5
CC(C)CNC(=O)C1(C)CCCCCN1C(=O)c1cc2ccccc2s1 (stereo not given)	6.8	-8.6	13.9*	-11.0	15.8	-5.2	1.6
O=C(Nc1ccc2ccccc2c1)C1CC2CCC1C2 (stereo not given)	1.0	1.6	-0.4	x	x	x	x
O=S1(=O)c2ccc(Br)cc2OCCC2CCCCN21 (stereo not given)	-2.5	-1.4	-0.1	-3.1	4.9	x	x
Cn1cc(/C=N/NC(N)=S)c2ccccc21	3.9	13.3	10.1*	-8.9	1.8	1.5	4.8
CCN(C(=O)CSc1nnc(NCc2ccccc2)s1)C1CCS(=O)(=O)C1 (stereo not given)	6.2	8.1	11.5*	-11.5	-8.6	-1.2	4.4
O=C(O)/C=C/c1ccc([N+](=O)[O-])o1	-10.6	6.6	-9.2	-8.3	-9.7	x	x
COc1ccc(CCNC(=O)Nc2nnc([C@@H]3C[C@H](O)[C@@H](CO)O3)s2)cc1OC	0.5	-1.3	1.7	-0.5	4.8	x	x
O=C(NC1CCCC1)C(c1ccccc1)N(C(=O)c1ccco1)C1CCCC1 (stereo not given)	-3.3	15.4	9.9*	18.1	-1.1	-6.7	-1.1
c1ccc([C@H]2CNCCN2CCc2cccc3ccccc23)cc1	5.4	-1.0	12.4*	13.5	0.3	-4.7	-3.4
O=C(NC(C(=O)c1ccccc1)n1cnccc1=O)c1ccccc1 (stereo not given)	3.3	2.9	11.1*	3.4	10.2	-2.2	2.8
COc1ccc(C(=O)c2ccccc2C(=O)c2ccccc2)cc1	2.4	10.9	1.5	-9.5	2.4	x	x
COc1ccccc1CNc1ncccn1	1.1	10.7	9.7*	-3.4	-13.6	-1.7	1.9
CCCn1c(SCC(=O)NCC)nc2sc3c(c2c1=O)CCC3	-6.6	18.0	9.6*	1.9	9.2	7.0	1.9
COc1cc(/C=N\NC(=O)c2ccccc2F)ccc1Oc1ccc([N+](=O)[O-])cn1	-0.2	0.2	9.6*	3.6	1.6	-1.0	1.8
Cn1c(=O)[nH]c(=O)c2c1nc(N1CCCCCC1)n2CCOc1ccccc1	-8.0	7.4	10.7*	8.4	-3.2	-3.7	-0.9
COc1cccc(CO[C@H]2C=C[C@@H](c3ccccc3)O[C@@H]2CO)c1	-6.1	7.4	-1.3	x	x	x	x
SMILES	PLC-beta3 inh	HGIII-sPLA2 inh	PLCg1 inh	ARFGAP1 inh	ASAP1 inh	PLCg1 ctr	PLCb3 confirm
Cc1cc(C(N)=O)nn1-c1c(Cl)cc(Cl)cc1Cl	-3.4	-0.5	2.2	-0.2	6.1	x	x
COc1ccc(CNC(=O)[C@H](C)NC(=O)C2CC(=O)N(c3ccc(OC)cc3)C2)cc1 (stereo not given in full)	-0.7	2.8	-2.5	-3.2	-10.9	x	x
CNC(=O)NC1CCCc2ccccc21 (stereo not given)	0.9	1.4	10.9*	-1.6	3.9	3.2	4.4
Cc1csc(SCC(=O)Nc2cccc(S(=O)(=O)N3CCOCC3)c2)n1	-2.8	-6.0	-1.4	-5.2	-7.3	x	x
CCOc1ccc(NC(=O)CN(C)C(=O)CCCOc2ccc(Cl)c(C)c2)cc1OCC	4.2	-14.1	9.6*	16.6	-4.3	-6.2	-4.5
CC(=O)N1N=C(c2ccc3ccccc3c2)OC1(C)C	-97.6	-6.1	-100.0	6.7	-4.3	x	x
Cc1ccc(SCc2ccc(C(=O)Nc3cc([N+](=O)[O-])ccc3C)cc2)cc1	5.9	5.6	11.6*	0.7	6.9	-1.7	-1.3
COc1ccccc1NC(=S)OC1CCC12CCC(c1ccccc1)CC2 (stereo not given)	4.2	-6.5	-1.5	x	x	x	x
CN(CCO)c1cccc2c1S(=O)(=O)N(Cc1cn(Cc3cccc(F)c3)nn1)Cc1ccccc1O2	-4.2	4.9	0.6	x	x	x	x
CCCCNC(=O)NC12CC3CC(CC(C3)C1)C2	-1.9	3.4	3.1	6.3	7.0	x	x
CC1Cc2nc(SCC(=O)NCC3CCCO3)n(-c3ccc(F)cc3)c(=O)c2S1 (stereo not given)	-4.1	-0.2	-0.1	-9.2	-23.7	x	x
CCOC(=O)Nc1ccc2c(c1)[C@@]1(CC(=O)N(CC(C)C)C1c1ccccc1)C(=O)N2C (stereo not given in full)	-5.0	-1.8	-5.5	x	x	x	x
c1ccc(N2CCOCCOCCOCCOCC2)cc1	5.4	8.4	12.1*	2.7	8.0	2.3	1.8
COc1ccc2sc(N(CCCN(C)C)C(=O)c3ccc(S(=O)(=O)N4CCCC4)cc3)nc2c1	6.8	-12.0	12.4*	7.4	-0.8	-3.7	-1.7
CCCC(=O)OC12CCCN(C1)/C(=C/c1ccc(Cl)cc1)C2 (stereo not given)	-1.1	1.2	-1.2	x	x	x	x
Cc1cccn2c(Nc3ccccc3)c(-c3ccccn3)nc12	-15.7	7.8	-16.3	-0.7	-7.5	x	x
Cc1ccc(/C=C/C(=O)O)cc1S(=O)(=O)N1CCc2ccccc2C1	3.2	-4.8	11.4*	-14.8	-1.2	4.8	1.6
COCc1[nH]nc2c1C(c1cccc(C(F)(F)F)c1)N(c1ccc(OC)cc1)C2=O (stereo not given)	-3.4	-16.7	1.2	0.2	-5.2	x	x
